Test results: ChEMBL document CHEMBL4689842, “EUbOPEN Chemogenomics Library wave 1” (2021)
Values joined by “and” are separate entries in the source; they are usually repeats but may differ in a detail not shown here. Equal values may be shown once.

Tested on: U2OS
Experiment: Multiplex assay against U2OS
Assay type: toxicity, cell-based
Settings: human
Summary of the method: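 Imaging took place on a CQ1 microscope at 37°C and 5% CO2 once compound had been added to live cells stained at seeding with Hoechst33342, BioTracker Green Microtubule Cytoskeleton Dye, MitoTracker Red and Annexin V Alexa Fluor 680. CellPathfinder machine-learning gating classed cells as Hoechst high-intensity objects or normal cells, classed normal cells as having healthy, pyknosed or fragmented nuclei, and classed pyknosed cells as mitotic or apoptotic. Tubulin, mitochondrial-mass and membrane-permeability phenotypes are per cents of the healthy-nucleus cells.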

[1] = 12 h, 1 µM, compound concentration 1 uM, replicate 1
[2] = 12 h, 1 µM, compound concentration 1 uM, replicate 2
[3] = 24 h, 1 µM, compound concentration 1 uM, replicate 1
[4] = 24 h, 1 µM, compound concentration 1 uM, replicate 2
[5] = 12 h, 10 µM, compound concentration 10 uM, replicate 1
[6] = 12 h, 10 µM, compound concentration 10 uM, replicate 2
[7] = 24 h, 10 µM, compound concentration 10 uM, replicate 1
[8] = 24 h, 10 µM, compound concentration 10 uM, replicate 2

Question: How did the “Population Apoptotic (%)” value [1] turn out when CN1CCN(Cc2cc(NC(=O)c3ccc4c(c3)CN(c3ccccc3)CC4)cc(C(F)(F)F)c2)CC1 was run?
Answer: Its value is 35% and 75%.

Question: And the “Population Healthy Nuclei (%)” value [1]?
Answer: Its value is 63% and 89%.

Question: And the “Population Hoechst High Intensity Objects (%)” value [1]?
Answer: The value was 2%.

Question: What about the “Population Membrane Permeable-Phenotype (%)” value [1] of the same compound?
Answer: The value was 28% and 46%.

Question: And the “Population Mitotic Cells (%)” value [1]?
Answer: The value was 64% and 25%.

Question: And the “Population Normal (%)” value [1]?
Answer: Its value is 97%.

Question: And the “Population Tubulin-Different-Phenotype (%)” value [1]?
Answer: Its value is 98% and 42%.

Question: And the “Total Cell Count” value [1]?
Answer: Its value is 228 and 171.

Question: What about the “Population Fragmented Nuclei (%)” value [2] of the same compound?
Answer: Its value is 28% and 15%.

Question: What about the “Population Healthy Nuclei (%)” value [2] of the same compound?
Answer: The value was 52% and 80%.

Question: And the “Population Hoechst High Intensity Objects (%)” value [2]?
Answer: The value was 5% and 15%.

Question: And the “Population Membrane Permeable-Phenotype (%)” value [2]?
Answer: Its value is 47% and 37%.

Question: What about the “Population Mitotic Cells (%)” value [2] of the same compound?
Answer: Its value is 65% and 100%.

Question: What about the “Population Normal (%)” value [2] of the same compound?
Answer: The value was 94% and 84%.

Question: And the “Population Pyknosed Nuclei (%)” value [2]?
Answer: The value was 19%.

Question: What about the “Population Tubulin-Different-Phenotype (%)” value [2] of the same compound?
Answer: Its value is 100% and 48%.

Question: And the “Total Cell Count” value [2]?
Answer: The value was 128 and 83.

Question: What about the “Population Apoptotic (%)” value [3] of the same compound?
Answer: Its value is 39% and 22%.

Question: What about the “Population Fragmented Nuclei (%)” value [3] of the same compound?
Answer: Its value is 14% and 7%.

Question: What about the “Population Healthy Nuclei (%)” value [3] of the same compound?
Answer: The value was 46% and 88%.

Question: What about the “Population Hoechst High Intensity Objects (%)” value [3] of the same compound?
Answer: Its value is 10% and 3%.

Question: What about the “Population Membrane Permeable-Phenotype (%)” value [3] of the same compound?
Answer: Its value is 33% and 28%.

Question: What about the “Population Mitotic Cells (%)” value [3] of the same compound?
Answer: Its value is 60% and 77%.

Question: What about the “Population Normal (%)” value [3] of the same compound?
Answer: Its value is 89% and 96%.

Question: And the “Total Cell Count” value [3]?
Answer: Its value is 255 and 239.

Question: What about the “Population Fragmented Nuclei (%)” value [4] of the same compound?
Answer: Its value is 19% and 9%.

Question: And the “Population Healthy Nuclei (%)” value [4]?
Answer: Its value is 45% and 80%.

Question: And the “Population Hoechst High Intensity Objects (%)” value [4]?
Answer: Its value is 13% and 11%.

Question: And the “Population Membrane Permeable-Phenotype (%)” value [4]?
Answer: Its value is 36% and 35%.

Question: And the “Population Mitotic Cells (%)” value [4]?
Answer: Its value is 44% and 87%.

Question: What about the “Population Normal (%)” value [4] of the same compound?
Answer: The value was 86% and 88%.

Question: And the “Total Cell Count” value [4]?
Answer: Its value is 144 and 92.

Question: CNC(=O)Nc1ccc2c(c1)[C@@]1(CC2)OC(=O)N(CC(=O)N(Cc2ccc(F)cc2)[C@@H](C)C(F)(F)F)C1=O [A-486] was tested. Which “Population Apoptotic (%)” value [1] did it give?
Answer: Its value is 47%.

Question: What about the “Population Fragmented Nuclei (%)” value [1] of the same compound?
Answer: The value was 4%.

Question: What about the “Population Healthy Nuclei (%)” value [1] of the same compound?
Answer: Its value is 81%.

Question: What about the “Population Hoechst High Intensity Objects (%)” value [1] of the same compound?
Answer: Its value is 4%.

Question: And the “Population Membrane Permeable-Phenotype (%)” value [1]?
Answer: Its value is 63%.

Question: And the “Population Mitochondria Different-Phenotype (%)” value [1]?
Answer: Its value is 11%.

Question: What about the “Population Mitotic Cells (%)” value [1] of the same compound?
Answer: Its value is 52%.

Question: What about the “Population Normal (%)” value [1] of the same compound?
Answer: The value was 95%.

Question: What about the “Population Pyknosed Nuclei (%)” value [1] of the same compound?
Answer: The value was 14%.

Question: And the “Population Tubulin-Different-Phenotype (%)” value [1]?
Answer: Its value is 57%.

Question: And the “Total Cell Count” value [1]?
Answer: The value was 248.

Question: And the “Population Apoptotic (%)” value [2]?
Answer: Its value is 75%.

Question: What about the “Population Fragmented Nuclei (%)” value [2] of the same compound?
Answer: The value was 7%.

Question: What about the “Population Healthy Nuclei (%)” value [2] of the same compound?
Answer: Its value is 88%.

Question: What about the “Population Hoechst High Intensity Objects (%)” value [2] of the same compound?
Answer: The value was 11%.

Question: What about the “Population Membrane Permeable-Phenotype (%)” value [2] of the same compound?
Answer: The value was 59%.

Question: And the “Population Mitochondria Different-Phenotype (%)” value [2]?
Answer: The value was 19%.

Question: What about the “Population Mitotic Cells (%)” value [2] of the same compound?
Answer: The value was 25%.

Question: What about the “Population Normal (%)” value [2] of the same compound?
Answer: The value was 88%.

Question: What about the “Population Pyknosed Nuclei (%)” value [2] of the same compound?
Answer: Its value is 4%.

Question: What about the “Population Tubulin-Different-Phenotype (%)” value [2] of the same compound?
Answer: The value was 60%.

Question: What about the “Total Cell Count” value [2] of the same compound?
Answer: The value was 105.

Question: What about the “Population Apoptotic (%)” value [5] of the same compound?
Answer: Its value is 27%.

Question: What about the “Population Fragmented Nuclei (%)” value [5] of the same compound?
Answer: Its value is 3%.

Question: And the “Population Healthy Nuclei (%)” value [5]?
Answer: The value was 85%.

Question: And the “Population Hoechst High Intensity Objects (%)” value [5]?
Answer: The value was 1%.

Question: What about the “Population Membrane Permeable-Phenotype (%)” value [5] of the same compound?
Answer: The value was 9%.

Question: What about the “Population Mitochondria Different-Phenotype (%)” value [5] of the same compound?
Answer: Its value is 19%.

Question: And the “Population Mitotic Cells (%)” value [5]?
Answer: The value was 72%.

Question: What about the “Population Normal (%)” value [5] of the same compound?
Answer: Its value is 99%.

Question: And the “Population Pyknosed Nuclei (%)” value [5]?
Answer: The value was 11%.

Question: And the “Population Tubulin-Different-Phenotype (%)” value [5]?
Answer: Its value is 12%.

Question: What about the “Total Cell Count” value [5] of the same compound?
Answer: Its value is 201.

Question: What about the “Population Apoptotic (%)” value [6] of the same compound?
Answer: Its value is 33%.

Question: And the “Population Fragmented Nuclei (%)” value [6]?
Answer: The value was 6%.

Question: What about the “Population Healthy Nuclei (%)” value [6] of the same compound?
Answer: Its value is 83%.

Question: What about the “Population Hoechst High Intensity Objects (%)” value [6] of the same compound?
Answer: Its value is 11%.

Question: What about the “Population Membrane Permeable-Phenotype (%)” value [6] of the same compound?
Answer: Its value is 21%.

Question: What about the “Population Mitochondria Different-Phenotype (%)” value [6] of the same compound?
Answer: The value was 26%.

Question: What about the “Population Mitotic Cells (%)” value [6] of the same compound?
Answer: Its value is 66%.

Question: And the “Population Normal (%)” value [6]?
Answer: The value was 88%.

Question: And the “Population Pyknosed Nuclei (%)” value [6]?
Answer: The value was 10%.

Question: What about the “Population Tubulin-Different-Phenotype (%)” value [6] of the same compound?
Answer: The value was 28%.

Question: What about the “Total Cell Count” value [6] of the same compound?
Answer: Its value is 102.

Question: What about the “Population Apoptotic (%)” value [3] of the same compound?
Answer: Its value is 33%.

Question: What about the “Population Fragmented Nuclei (%)” value [3] of the same compound?
Answer: The value was 3%.

Question: And the “Population Healthy Nuclei (%)” value [3]?
Answer: Its value is 89%.

Question: What about the “Population Hoechst High Intensity Objects (%)” value [3] of the same compound?
Answer: The value was 4%.

Question: And the “Population Membrane Permeable-Phenotype (%)” value [3]?
Answer: Its value is 45%.

Question: And the “Population Mitochondria Different-Phenotype (%)” value [3]?
Answer: The value was 14%.

Question: And the “Population Mitotic Cells (%)” value [3]?
Answer: The value was 66%.

Question: And the “Population Normal (%)” value [3]?
Answer: Its value is 95%.

Question: And the “Population Pyknosed Nuclei (%)” value [3]?
Answer: The value was 6%.

Question: What about the “Population Tubulin-Different-Phenotype (%)” value [3] of the same compound?
Answer: The value was 30%.

Question: What about the “Total Cell Count” value [3] of the same compound?
Answer: The value was 329.

Question: And the “Population Apoptotic (%)” value [4]?
Answer: The value was 75%.

Question: And the “Population Fragmented Nuclei (%)” value [4]?
Answer: Its value is 7%.

Question: And the “Population Healthy Nuclei (%)” value [4]?
Answer: The value was 88%.

Question: And the “Population Hoechst High Intensity Objects (%)” value [4]?
Answer: The value was 7%.

Question: And the “Population Membrane Permeable-Phenotype (%)” value [4]?
Answer: The value was 44%.

Question: And the “Population Mitochondria Different-Phenotype (%)” value [4]?
Answer: The value was 18%.

Question: What about the “Population Mitotic Cells (%)” value [4] of the same compound?
Answer: Its value is 25%.

Question: And the “Population Normal (%)” value [4]?
Answer: Its value is 92%.

Question: And the “Population Pyknosed Nuclei (%)” value [4]?
Answer: Its value is 3%.

Question: What about the “Population Tubulin-Different-Phenotype (%)” value [4] of the same compound?
Answer: The value was 27%.

Question: And the “Total Cell Count” value [4]?
Answer: Its value is 115.

Question: And the “Population Apoptotic (%)” value [7]?
Answer: Its value is 46%.

Question: And the “Population Fragmented Nuclei (%)” value [7]?
Answer: Its value is 2%.

Question: What about the “Population Healthy Nuclei (%)” value [7] of the same compound?
Answer: Its value is 92%.

Question: And the “Population Hoechst High Intensity Objects (%)” value [7]?
Answer: The value was 0%.

Question: What about the “Population Membrane Permeable-Phenotype (%)” value [7] of the same compound?
Answer: The value was 5%.

Question: And the “Population Mitochondria Different-Phenotype (%)” value [7]?
Answer: Its value is 14%.

Question: What about the “Population Mitotic Cells (%)” value [7] of the same compound?
Answer: Its value is 53%.

Question: What about the “Population Normal (%)” value [7] of the same compound?
Answer: Its value is 99%.

Question: And the “Population Pyknosed Nuclei (%)” value [7]?
Answer: Its value is 5%.

Question: What about the “Population Tubulin-Different-Phenotype (%)” value [7] of the same compound?
Answer: The value was 17%.

Question: And the “Total Cell Count” value [7]?
Answer: The value was 277.

Question: What about the “Population Apoptotic (%)” value [8] of the same compound?
Answer: The value was 40%.

Question: What about the “Population Fragmented Nuclei (%)” value [8] of the same compound?
Answer: The value was 5%.

Question: What about the “Population Healthy Nuclei (%)” value [8] of the same compound?
Answer: Its value is 90%.

Question: And the “Population Hoechst High Intensity Objects (%)” value [8]?
Answer: Its value is 9%.

Question: What about the “Population Membrane Permeable-Phenotype (%)” value [8] of the same compound?
Answer: Its value is 14%.

Question: And the “Population Mitochondria Different-Phenotype (%)” value [8]?
Answer: Its value is 33%.

Question: And the “Population Mitotic Cells (%)” value [8]?
Answer: Its value is 60%.

Question: And the “Population Normal (%)” value [8]?
Answer: The value was 90%.

Question: What about the “Population Pyknosed Nuclei (%)” value [8] of the same compound?
Answer: Its value is 4%.

Question: And the “Population Tubulin-Different-Phenotype (%)” value [8]?
Answer: The value was 37%.

Question: What about the “Total Cell Count” value [8] of the same compound?
Answer: Its value is 126.
